dFosB act = mouse delta FosB homodimer activation; purified delta FosB, TAMRA-CDK5 oligo fluorescence polarization; percent of positive-control signal above neutral wells; activation, % at 25 µM; hit rate 0.99% among 340,000; AID 493131;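 active = mean activation above about 17%, with every replicate also reaching it, limit read from the data, passing the limit was not always enough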
SR-BI uptake up = activators of SR-BI mediated HDL lipid uptake; CHO ldlA[mSR-BI] cells, DiI-HDL uptake fluorescence, 3 h; 100 = double the neutral-control signal; activation, % at 12.5 µM; hit rate 0.096% among 320,000;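 active = mean replicate activation of at least 60% and every replicate at or above 60%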
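Test system: SR-BI-overexpressing, LDLR-lacking CHO cells; Medium: Ham's F12 with 0.5% BSA, HEPES 25 mM, pH 7.4; Schedule: 3 h, 37 °C; Technique: bottom-read fluorescence, 550/595 nm.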
XiGFP reactiv = activators of X-chromosome reactivation in mouse fibroblasts. XiGFP mouse fibroblasts, % GFP-positive cells imaging, 3 d; cells co-treated with 5-aza-dC sensitizer; scaled so ellipticine positive control = 100%. activation, % at 7.58 µM. hit rate 0.055% among 360,000. AID 743238;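 active = mean normalized replicate activation at least 10% and every replicate at or above 10%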
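System: XiGFP fibroblasts, SV40-immortalized. Medium: DMEM plus 5-aza-dC sensitizer. Doses: single point. Timing: 3 d treatment, 15 min room-temperature fixation. Control set: ellipticine 6 µM.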
PvdQ acylase = blocks Pseudomonas aeruginosa PvdQ acylase activity | purified PvdQ acylase, fluorescence plate reader | inhibition, % at 10 µM | hit rate 0.063% among 340,000 | AID 488965; in the data active = inhibition above about 30%, passing the limit was not always enough
SR-BI HDL uptake = blocks mouse SR-BI lipid uptake from DiI-HDL; Q61009; hit rate 0.96% among 320,000; AID 488896; ldlA[mSR-BI] CHO cells, DiI-HDL uptake fluorescence, 3 h; inhibition, % at 12.5 µM;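 active = mean replicate inhibition of at least 70% and a set share of replicates each scoring 70 or more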
Target sequence (Q61009 whole entry, looked up): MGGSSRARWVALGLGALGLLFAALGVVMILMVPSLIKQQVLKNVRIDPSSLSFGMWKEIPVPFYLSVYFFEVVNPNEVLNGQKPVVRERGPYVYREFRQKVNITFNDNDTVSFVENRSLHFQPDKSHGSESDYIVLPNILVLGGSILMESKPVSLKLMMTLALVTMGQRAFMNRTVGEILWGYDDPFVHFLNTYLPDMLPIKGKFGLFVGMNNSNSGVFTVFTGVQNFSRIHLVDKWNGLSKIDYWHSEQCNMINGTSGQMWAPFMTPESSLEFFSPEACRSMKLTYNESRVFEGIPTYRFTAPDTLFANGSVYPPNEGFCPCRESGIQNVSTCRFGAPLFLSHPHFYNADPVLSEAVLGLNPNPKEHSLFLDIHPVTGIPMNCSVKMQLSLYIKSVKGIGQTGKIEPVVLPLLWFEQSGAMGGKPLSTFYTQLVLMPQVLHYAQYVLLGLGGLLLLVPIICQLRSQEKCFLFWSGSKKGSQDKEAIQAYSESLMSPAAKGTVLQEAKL
Ecoli rRNA inh = inhibitors of bacterial rRNA selective over humanized ribosomes; E. coli WT GFP vs humanized-ribosome RFP mutants, fluorescence, 24 h; active compounds read low; DMSO median 0, no signal -100; GFP signal change (wild-type ribosome), % (concentration not given with the values); hit rate 1.6% among 350,000;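 active = significant combined selectivity score with lowered wild-type GFP, culture density cut under 30%, mutant RFP and density less affected; inactive = any of these conditions unmet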
A number is an active result; i = inactive; ? = inconclusive; nt = no result shown. An excerpt weighted towards active compounds, which were near 2.6% of everything screened.

SMILES	dFosB act	SR-BI uptake up	XiGFP reactiv	PvdQ acylase	SR-BI HDL uptake	Ecoli rRNA inh
BrC(/C=N/N1CCN(Cc2ccccc2)CC1)=C/c1ccccc1	i	i	i	i	i	-42.1
COc1cc(NC(=O)CCc2c(C)[nH]c(=O)c(C#N)c2C)cc(OC)c1	i	i	i	i	i	i
COc1c(-c2ccc(O)cc2)oc2cc(O)cc(O)c2c1=O	i	i	nt	i	i	-20.2
COc1ccc(Br)cc1C(=O)Nc1cccc(C)c1	i	i	nt	i	75	nt
c1coc(-c2nc3ccccc3nc2-c2ccco2)c1	i	i	nt	i	i	-28
Oc1ccc(Nc2nc3ccccc3nc2Nc2ccc(O)cc2)cc1	i	i	nt	i	90	nt
O=C(C[C@@H]1CC[C@@H]2[C@H](COC[C@H](O)CN2CC2CCCCC2)O1)NCc1ccc(F)cc1	nt	nt	i	nt	nt	i
Cc1cccc(C(=O)NCCNc2nc3cc(C)c(C)cc3cc2C)c1	i	i	i	i	i	nt
N#CCC(=O)Nc1ncc(Cc2ccccc2Cl)s1	i	nt	i	i	nt	i
CCCCC(=O)NC(=S)Nc1cccc(NC(=O)c2ccccc2)c1	i	i	i	i	i	-18.9
O=C1c2c(O)cccc2Cc2cccc(O)c21	26	i	nt	i	i	nt
C=CCN1C(=O)/C(=C2/Sc3ccc(OC)cc3N2C)SC1=Nc1ccccc1	i	i	i	i	96.1	i
COC(=O)c1sc(NC(=O)c2cccc([N+](=O)[O-])c2)c(C(N)=O)c1C	i	i	i	i	i	nt
O=C(C[C@@H]1C[C@@H]2c3cc(NC(=O)Nc4ccccc4)ccc3O[C@@H]2[C@H](CO)O1)NC1CCCC1	nt	nt	i	nt	nt	i
Cc1ccccc1C(=O)N1CCN(c2ccc(NC(=O)c3cccc(OC(C)C)c3)cc2)CC1	i	i	i	i	74	i
COc1ccccc1OCCC(=O)OCC(=O)c1c(N)n(C)c(=O)n(C)c1=O	i	i	i	32	i	i
COc1ccc(Cl)cc1C(=O)OCC(=O)c1ccc[nH]1	i	i	i	i	i	-16
CCCN(C(=O)COC(=O)CCOc1ccc(C)cc1)c1c(N)n(Cc2ccccc2)c(=O)[nH]c1=O	i	i	i	i	i	i
CCOC1CCCc2oc(-c3ccc(OC)cc3)c(C#CCCO)c21 (configuration not stated)	nt	nt	i	nt	nt	i
CC12CCC(C(=O)N3CCC(Cc4ccccc4)CC3)(C(=O)C1=O)C2(C)C (configuration not stated)	i	i	i	i	i	-23
CN(C1=C(N2CCOCC2)C(=O)c2ccccc2C1=O)c1ccccc1	i	i	i	i	i	nt
Cc1ccc(CC(=O)N(C)CC(=O)Nc2ccc(N3CCOCC3)cc2)cc1C	i	i	i	i	i	i
CCN1C[C@@H]2[C@@H]3C(=O)N(Cc4ccccc4)C(=O)[C@@H]3[C@](C)(C1=O)N2C(=O)c1ccc(Cl)cc1	i	i	i	i	i	i
CC(C)CCN1CC(O)=C(c2nc(-c3ccc(Cl)cc3)cs2)C1=N	i	i	nt	i	76.1	nt
CCN(CC)S(=O)(=O)c1ccc(N2CCCC2)c(NC(=O)Cc2ccc(OC)cc2)c1	i	i	i	i	i	-34
SMILES	dFosB act	SR-BI uptake up	XiGFP reactiv	PvdQ acylase	SR-BI HDL uptake	Ecoli rRNA inh
O=C(NCC[C@@H]1CC[C@@H](NS(=O)(=O)c2ccc(Cl)cc2)[C@@H](CO)O1)c1ccc2c(c1)OCO2	nt	nt	i	nt	nt	i
NS(=O)(=O)c1cccc(NC(=O)CSc2nnnn2-c2ccccc2)c1	i	i	i	i	i	i
O=C(Nc1ccc(S(=O)(=O)N2CCOCC2)cc1)c1ccc([N+](=O)[O-])o1	i	i	i	i	i	-24.4
CC(C)(C)C(=O)Nc1nc2c(s1)CN(Cc1ccccc1)CC2	i	i	i	i	i	i
CCCCNC(=O)C1CCN(C(=O)Nc2ccc(C)cc2)CC1	i	i	nt	i	i	nt
CCOC(=O)N1CCN(S(=O)(=O)c2ccc(C(=O)NNc3nc4ccc(Cl)cc4s3)cc2)CC1	i	i	nt	i	128	nt
Cc1ccc(-c2nc(N=Nc3ccc(O)cc3)n[nH]2)cc1	i	i	nt	i	i	nt
COc1ccc(NC(=O)C(F)(F)F)cc1OC	i	i	nt	i	78	nt
CCCCCn1c(CCNC(=O)c2cccs2)nc2ccccc21	i	i	nt	i	i	-30
O=C(Cn1cnc2sc3c(c2c1=O)CCCC3)NCC(=O)Nc1ccccc1F	i	i	i	i	i	i
O=C1C2C3c4ccccc4C(c4ccccc43)C2C(=O)N1Cc1ccco1 (configuration not stated)	i	i	nt	i	i	nt
CCC(=O)c1ccc(OCC(=O)Nc2nc(C)cs2)cc1	i	i	i	i	i	-27
CCCc1cc(=O)oc2c3c(cc(OCC(=O)NCC4CCC(C(=O)O)CC4)c12)OC(C)(C)CC3 (configuration not stated)	i	i	nt	i	i	-39
CCSC(=S)c1c(C)[nH]n(-c2ccccc2)c1=O	i	i	i	i	i	-43.2
COc1ccc2c3c([nH]c2c1)[C@H](CO)N(Cc1ccccc1F)CC31CCN(C)CC1	nt	nt	i	nt	nt	i
COc1ccc(/C=C2\SC(=S)N(CC(=O)NC3CCS(=O)(=O)C3)C2=O)cc1 (configuration not stated)	47	i	i	i	i	i
COC1OCC(O)C(OC(=O)c2ccccc2)C1OC(=O)c1ccccc1 (configuration not stated)	i	i	i	i	i	i
CC(=O)c1ccc(NC(=S)NC(C)c2ccc(Cl)cc2Cl)cc1 (configuration not stated)	i	i	i	i	i	-49
O=C(c1ccco1)N1CCN(C(=O)C2CCCc3c2[nH]c2ccc(Cl)cc32)CC1 (configuration not stated)	i	i	nt	i	83	nt
CCc1cc(C(=O)c2ccc(OC)cc2)c(NC(=O)COCC(=O)O)s1	i	i	i	i	i	i
Nc1c(C(=O)NCc2ccccc2)c2nc3ccccc3nc2n1CCCN1CCOCC1	?	i	i	i	i	i
COc1cc([N+](=O)[O-])ccc1NC(=O)NCc1ccco1	i	i	i	i	72.2	i
COc1ccc(C(=O)N2CCCc3ccccc32)cc1OC	i	i	i	i	83	i
COc1cc(/C=N/NS(=O)(=O)c2ccc3ccccc3c2)ccc1OCc1ccc(C(=O)O)cc1	i	nt	i	i	nt	-22.9
Cc1c(C)n(C)c2ccc(C(=O)NCCc3ccco3)cc12	i	i	i	i	i	i
N=c1c2c(ncn1CCCO)Oc1c(ccc3ccccc13)C2c1ccccc1 (configuration not stated)	i	i	i	i	i	-40
COc1ccc(NC(=O)CSc2nc3cccnc3n2C)cc1	i	i	i	i	i	i
Cc1ccc2nc(-c3ccc(NC(=O)COC(=O)c4ccc([N+](=O)[O-])o4)cc3)sc2c1	i	i	i	i	i	i
CCCC1CC(C(=O)NC(C(C)Cl)C2OC(SC)C(O)C(O)C2O)N(C)C1 (configuration not stated)	i	i	i	i	i	-32.4
CC(C)CNC(=O)c1cc2nc3c(c(C(F)(F)F)n2n1)CCc1ccccc1-3	i	i	nt	i	78.2	nt

Source: PubChem (Broad Institute)
